Experimental findings from ChEMBL document CHEMBL4334482, “Cysteine Residue Containing Merocytochalasans and 17,18-seco-Aspochalasins from Aspergillus micronesiensis” (J Nat Prod, 2019) are described below.

≈ marks a conversion by molar mass, not a printed value. Calls of active or inactive are those of the source. No cut-off for these calls is given here.

The subject of assay [1] is HL-60. As to the kind of experiment: Cytotoxicity against human HL60 cells assessed as reduction in cell viability by MTS assay. The class given is functional, cell-based. The procedure, abridged: (§1)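 In vitro cytotoxicity was tested on a panel of five human cancer lines (HL60, A549, Hep3B, MCF-7, SW480), following an earlier published method. Values are reported as IC50 in μM.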

The subject of assay [2] is A549. The assay can be described thus: Cytotoxicity against human A549 cells assessed as reduction in cell viability by MTS assay. The assay is classed as functional, cell-based. The procedure, abridged:
as §1

For assay [3], the system named is Hep 3B2. The assay can be described thus: Cytotoxicity against human Hep3B cells assessed as reduction in cell viability by MTS assay. The class given is functional, cell-based. In outline:
as §1

Assay [4] concerns MCF7. As to the kind of experiment: Cytotoxicity against human MCF7 cells assessed as reduction in cell viability by MTS assay. The assay is classed as functional, cell-based. In outline: as §1
In assay [5] the test system is SW480. As to the kind of experiment: Cytotoxicity against human SW480 cells assessed as reduction in cell viability by MTS assay. The class given is functional, cell-based. In outline:
as §1

Assay [6] relates to Staphylococcus aureus. The assay can be described thus: Antibacterial activity against Staphylococcus aureus. The class given is functional.
The subject of assay [7] is Staphylococcus aureus. The assay can be described thus: Antibacterial activity against methicillin-resistant Staphylococcus aureus. The assay is classed as functional.
Assay [8] has as its system Candida albicans. As to the kind of experiment: Antifungal activity against Candida albicans assessed as reduction in fungal growth incubated for 48 hrs by two fold serial dilution method. The assay is classed as functional.

Consider `COC(=O)CC/C(C)=C/[C@H]1C=C(C)[C@@H](C)[C@H]2[C@H](CC(C)C)NC(=O)[C@]21C(=O)CCC(=O)O`, for which the result in assay [1], in assay [2], in assay [3], in assay [4] and in assay [5] was inactive.

With `COC(=O)[C@H](O)CS[C@@H]1CC(=O)[C@H](O)CC/C(C)=C/[C@H]2C=C(C)[C@@H](C)[C@H]3[C@H](CC(C)C)NC(=O)[C@]32C1=O`, the IC50 in assay [1] is 3 µM; in assay [2], 16.7 µM; in assay [3], 8.2 µM; in assay [4] it was 17.1 µM; in assay [5] it was 13.6 µM. The MIC50 came to 14.5 µg/mL (≈ 27.1 µM) in assay [6], 10.6 µg/mL (≈ 19.8 µM) in assay [7] and 94.7 µg/mL (≈ 177 µM) in assay [8]. Also, the MIC90 is 27 µg/mL (≈ 50.4 µM) in assay [6], 14.7 µg/mL (≈ 27.4 µM) in assay [7] and more than 100 µg/mL in assay [8].

For `CC(=O)NCCS[C@@H]1CC(=O)[C@H](O)CC/C(C)=C/[C@H]2C=C(C)[C@@H](C)[C@H]3[C@H](CC(C)C)NC(=O)[C@]32C1=O`, the IC50 in assay [1] was 9.3 µM; in assay [2], more than 20 µM; in assay [3], 19.9 µM; in assay [4], 16.1 µM; in assay [5] it was 10.1 µM. The MIC50 in assay [6] turned out to be 40.8 µg/mL (≈ 78.7 µM); in assay [7] it was 17.5 µg/mL (≈ 33.7 µM); in assay [8] it was 43.3 µg/mL (≈ 83.5 µM). For the same compound, the MIC90 amounted to 58.5 µg/mL (≈ 113 µM) in assay [6], 28.4 µg/mL (≈ 54.8 µM) in assay [7] and 89.9 µg/mL (≈ 173 µM) in assay [8].

As to `COC(=O)CCC(=O)[C@@]12C(=O)N[C@@H](CC(C)C)[C@@H]1[C@H](C)C(C)=C[C@@H]2/C=C(\C)CCC(=O)O`, the outcome in assay [1], in assay [2], in assay [3], in assay [4] and in assay [5] was inactive.
